Bioassay records from PubChem BioAssay.
This is a sample that favours compounds with a hit; in the whole collection about 2.2% have one here.
PglD DTNB: blocks C. jejuni PglD acetyltransferase activity; purified PglD enzyme, DTNB colorimetric CoA detection; inhibition, % at 12.5 µM; actives 0.098% (n = 360,000); in the data active = inhibition above about 16%, passing the limit was not always enough; inconclusive = no clear call, values can overlap the other calls
Mot1-301 SUMO: SUMOylation pathway inhibition by Mot1-301 growth rescue; S. cerevisiae Mot1-301 growth rescue, ATP luminescence, 38.5C; percent above DMSO median, 100 means doubled; growth rescue, % at 18.8 µM; actives 1% (n = 320,000); AID 2716;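 active = every valid replicate shows activation above 250% relative to neutral control wells; inactive = the rest, any valid replicate at or below 250%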;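 note: OY570 slx delta 5 strain wells were the positive control but not used for scaling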
rRNA inh HTS: inhibits bacterial ribosomal RNA function over humanized ribosomes | GFP signal change (wild-type ribosome), % (no concentration beside the values) | actives 1.6% (n = 350,000) | E. coli WT GFP vs humanized-ribosome RFP mutants, fluorescence, 24 h; hits give low values; DMSO median 0, no signal -100;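 active = significant combined selectivity score with lowered wild-type GFP, culture density cut under 30%, mutant RFP and density less affected; inactive = any of these conditions unmet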
Yeast superoxide: lowers age-related superoxide in aged yeast cells | S. cerevisiae aged cells, superoxide DHE fluorescence; hits give low values | superoxide response (% of plate mean), % at 10 µM | actives 0.18% (n = 330,000);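 active = superoxide response under a set limit, about three screen SD below normal, cut at about 65% in these data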;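 note: yeast aged for seven days with compound at 30 °C before DHE staining; 100% = average MFI of all compound-treated wells on the plate with controls excluded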
Cneo AK release: Cryptococcus neoformans lysis via adenylate kinase release. C. neoformans lysis, adenylate kinase release luminescence, 4 h; normalised: neutral wells 0, clomiphene wells 100. lysis activity, % at 15 µM. actives 0.2% (n = 360,000);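 active = mean lysis activity across replicates of at least 80%, whatever share of replicates individually reach that level; inactive = mean lysis activity below 80%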
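Assay system: log-phase C. neoformans yeast / Quantity: yeast cell density of 5 × 10^6 cells/mL / Medium: fresh YPD growth medium / Compound: single dose / Timing: static 4 h at 37 °C with compound, 1 h detection / Measured by: adenylate kinase release luminescence / Read-out: lysis from increased AK signal / Benchmarks: Clomiphene as positive lysis control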
AID977621: growth inhibition of wild-type GFP E. coli, dose response, H69 mutant RFP, cherry-pick | AID 977621 | shares compounds with rRNA inh HTS | 1,900 tested, under 10 active | E. coli wild-type GFP strain growth, fluorescence, 24 h | activity change, negative = inhibition at 50 µM;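 active = Wild-type ribosome reporter drop at least double the humanized mutant ribosome reporter drop, growth loss under a set limit; inconclusive = no clear call, values can overlap the other calls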;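 note: wild-type GFP and H69 mutant RFP strains grown together 50/50 in each well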
AID977628: growth of wild-type and h24-humanized E. coli strains – h24 mutant RFP vs wild-type GFP, cherry-pick, dose response; shares compounds with rRNA inh HTS; E. coli WT GFP strain growth, fluorescence, 24 h; activity change, negative = inhibition at 50 µM; 1,900 tested, under 10 active;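 active = compound lowering the normal-ribosome reporter at least twice as much as the humanized-ribosome reporter, growth loss under a set limit; inconclusive = no clear call, values can overlap the other calls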;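 note: wild-type GFP and h24 humanized RFP strains co-cultured 1 to 1 per well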
Active calls of the source: *; ? = inconclusive; . = not tested or not shown.

SMILES	PglD DTNB	Mot1-301 SUMO	rRNA inh HTS	Yeast superoxide	Cneo AK release	AID977621	AID977628
CNC[C@@H]1Oc2ccc(NS(C)(=O)=O)cc2C(=O)N(C)C[C@@H]1C	.	.	-2	.	.	.	.
Cc1csc(SCc2nc3scc(-c4ccccc4)c3c(=O)[nH]2)n1	6	-9	-24*	117	2	0.6	-8.5
Cc1ccc(NC(=O)CN(C)S(=O)(=O)c2cccc3cccnc23)cc1F	3	1	-28*	134	1	-7.4	.
C[C@@H]1CN([C@@H](C)CO)C(=O)c2cc(NC(=O)C3CC3)ccc2O[C@H]1CN(C)C(=O)Nc1ccc(C(F)(F)F)cc1	-2	.	-29*	.	7	-18	-13
O=C(CS(=O)(=O)c1ccccc1)Nc1ncc([N+](=O)[O-])s1	-14	-12	-6	114	1	.	.
CN1CCN(C(=O)c2cc3sc4ccccc4c3s2)CC1	1	-5	-24*	99	-10	.	?
C[C@H](CO)N1C[C@H](C)[C@@H](CN(C)S(=O)(=O)c2ccc(F)cc2)OCCCC[C@H](C)Oc2ccc(NS(=O)(=O)c3cccs3)cc2C1=O	0	.	-9	.	-1	.	.
O=C(c1csc(Nc2ccccc2Cl)n1)N1CCCC1	5	-19	.	112	0	.	.
CCCCNC(=O)c1ccccc1NC(=O)CCSc1ccccc1	.	.	.	99	.	.	.
Cc1ccc(NS(=O)(=O)c2cc(C(=O)N3CCc4ccccc4C3)ccc2Cl)cc1	.	-17	-29*	99	-1	-21	.
O=C(Nc1c(S(=O)(=O)c2ccc(Cl)cc2)csc1Br)c1ccccc1Cl	5	-1	-26*	102	0	-0.53	?
O=C(Nc1ccc(S(=O)(=O)NC2=NCCCCC2)cc1)c1ccc([N+](=O)[O-])s1	-4	118	-20*	128	-4	?	-4.1
Cc1cc(NC(=O)COC(=O)c2oc3c(ccc4ccccc43)c2C)no1	13	7	14	101	0	.	.
COc1ccc(C#Cc2ccc([C@@H]3[C@@H](CO)N4CCCCN(C(=O)Nc5ccccc5F)C[C@H]34)cc2)cc1	2	.	-35*	.	-3	-5	?
